Experiments:
Format in all cases: functional
[1] = tested on: Plasmodium yoelii nigeriensis; experiment: Antimalarial activity against multidrug-resistant Plasmodium yoelii nigeriensis in mice (Mus musculus) at 96 mg/kg/day peroral dose after 4 days; conditions: route oral
Method in brief: (§1)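 Colony-bred Swiss mice (25 ± 1 g) were given 1 × 10⁶ parasitized RBC on day 0. Groups of five were dosed orally from day 0 to 3 in two divided doses daily, 0.1 mL per dose, in groundnut oil (hemisuccinates in 5% NaHCO₃). Parasitemia was read from thin blood smears on days 4–28. % suppression = [(C − T)/C] × 100 against untreated controls. β-Arteether served as positive control.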

[2] = tested on: Plasmodium yoelii nigeriensis; experiment: Antimalarial activity against multidrug-resistant Plasmodium yoelii nigeriensis in mice (Mus musculus) at 48 mg/kg/day peroral dose over 4 days; conditions: route oral; method in brief: as §1
[3] = tested on: Plasmodium yoelii nigeriensis; experiment: Antimalarial activity against multidrug-resistant Plasmodium yoelii nigeriensis in mice (Mus musculus) at 24 mg/kg/day peroral dose after 4 days; conditions: route oral; method in brief: as §1
Mus musculus = experiment: Survival of mouse at 48 mg/kg/day, po after 28 days
Method in brief: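 Swiss mice (25 ± 1 g) were infected with 1 × 10⁶ parasitized RBC on day 0. Five mice per dose were treated orally on days 0–3, twice daily, in groundnut oil or 5% NaHCO₃. Parasitemia was followed by thin smears to day 28. Protection is the percentage of treated mice surviving beyond day 28. β-Arteether served as positive control.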

[4] = tested on: Plasmodium yoelii nigeriensis; experiment: Antimalarial activity against multidrug-resistant Plasmodium yoelii nigeriensis in mice (Mus musculus) at 30 mg/kg/day peroral dose after 4 days; conditions: route oral
[5] = tested on: Plasmodium yoelii nigeriensis; experiment: Antimalarial activity against multidrug-resistant Plasmodium yoelii nigeriensis in mice (Mus musculus) at 100 mg/kg/day peroral dose after 4 days; conditions: route oral

In the case of `C=C(c1ccc(-c2ccccc2)cc1)C1COC2(CCC(=O)CC2)OO1` (centres undefined), the Activity [1] was 92%.

Work on `C=C(c1ccccc1)C1COC2(CCC(=O)CC2)OO1` (centres undefined) yielded an Activity [1] of 7%.

Compound `C=C(c1ccccc1)C1COC2(CCC(O)CC2)OO1` (centres undefined) has an Activity [1] of 78%.

`C=C(c1ccc(-c2ccccc2)cc1)C1COC2(CCC(OC(=O)CCC(=O)O)CC2)OO1` (centres undefined) showed an Activity [1] of 99%.

In the case of `C=C(c1ccc(-c2ccccc2)cc1)C1COC2(CCC(O)CC2)OO1` (centres undefined), the Activity [1] was 91%.

`C=C(c1ccccc1)C1COC2(CCC(OC(=O)CCC(=O)O)CC2)OO1` (centres undefined) gave an Activity [1] of 82%.

Compound `C=C(c1ccccc1)C1COC2(CCC(C)(O)CC2)OO1` (centres undefined) has an Activity [1] of 92%.

In the case of `C=C(c1ccccc1)C1COC2(CCC(=C(C)C(=O)OCC)CC2)OO1` (centres undefined), the Activity [1] was 39%.

Compound `C=C(c1ccc(-c2ccccc2)cc1)C1COC2(CCC(=C(C)C(=O)OCC)CC2)OO1` (centres undefined) has an Activity [2] of 100% and an Activity [1] of 100%.

`C=C(c1ccccc1)C1COC2(CCC(O)(c3ccccc3)CC2)OO1` (centres undefined) showed an Activity [1] of 95%.

Work on `C=C(c1ccc(Cl)cc1)C1COC2(CCC(=C(C)C(=O)OCC)CC2)OO1` (centres undefined) yielded an Activity [1] of 87%.

For `C=C(c1ccc(Cl)cc1)C1COC2(CCC(OC(=O)CCC(=O)O)CC2)OO1` (centres undefined), the Activity [1] was 39%.

For `C=C(c1ccc(Cl)cc1)C1COC2(CCC(=CC(=O)OCC)CC2)OO1` (centres undefined), the Activity [3] was 100%, the Activity [2] was 100% and the Activity [1] was 100%.

`C=C(c1ccc(C)cc1)C1COC2(CCC(OC(=O)CCC(=O)O)CC2)OO1` (centres undefined) showed an Activity [1] of 97%.

`C=C(c1ccc(OC)cc1)C1COC2(CCC(=CC(=O)OCC)CC2)OO1` (centres undefined) showed an Activity [2] of 100%, an Activity (Mus musculus) of 40% and an Activity [1] of 100%.

`C=C(c1ccc(Cl)cc1)C1COC2(CCC(O)CC2)OO1` (centres undefined) gave an Activity [1] of 74%.

In the case of `C=C(c1ccc(C)cc1)C1COC2(CCC(O)CC2)OO1` (centres undefined), the Activity [1] was 37%.

`C=C(c1ccc(C2CCCCC2)cc1)C1COC2(CCC(=CC(=O)OCC)CC2)OO1` (centres undefined) gave an Activity [2] of 100%, an Activity (Mus musculus) of 40% and an Activity [1] of 100%.

In the case of `C=C(c1ccc(C)cc1)C1COC2(CCC(=O)CC2)OO1` (centres undefined), the Activity [1] was 7%.

For `C=C(c1ccc(Cl)cc1)C1COC2(CCC(=O)CC2)OO1` (centres undefined), the Activity [1] was 18%.

`C=C(c1ccc(OC)cc1)C1COC2(CCC(=C(C)C(=O)OCC)CC2)OO1` (centres undefined) showed an Activity [1] of 18%.

`C=C(c1ccc2ccccc2c1)C1COC2(CCC(=CC(=O)OCC)CC2)OO1` (centres undefined) showed an Activity [3] of 100%, an Activity [2] of 100% and an Activity [1] of 100%.

With `C=C(c1ccc2ccccc2c1)C1COC2(CCC(=C(C)C(=O)OCC)CC2)OO1` (centres undefined) the Activity [1] was 97%.

`C=C(c1ccc(C2CCCCC2)cc1)C1COC2(CCC(=O)CC2)OO1` (centres undefined) gave an Activity [1] of 100%.

`C=C(c1ccc2ccccc2c1)C1COC2(CCC(=O)CC2)OO1` (centres undefined) showed an Activity [1] of 15%.

`C=C(c1ccccc1)C1COC2(CCC(=CC(=O)OCC)CC2)OO1` (centres undefined) gave an Activity [3] of 99%, an Activity [2] of 100% and an Activity [1] of 100%.

Work on `C=C(c1ccc(OC)cc1)C1COC2(CCC(=O)CC2)OO1` (centres undefined) yielded an Activity [1] of 32%.

`C=C(c1ccc(C)cc1)C1COC2(CCC(=C(C)C(=O)OCC)CC2)OO1` (centres undefined) gave an Activity [1] of 100%.

Work on `C=C(c1ccc(C)cc1)C1COC2(CCC(=CC(=O)OCC)CC2)OO1` (centres undefined) yielded an Activity [3] of 100%, an Activity [2] of 100% and an Activity [1] of 100%.

Compound `C=C(c1ccc(C2CCCCC2)cc1)C1COC2(CCC(=C(C)C(=O)OCC)CC2)OO1` (centres undefined) has an Activity [1] of 100%.

`C=C(c1ccc(-c2ccccc2)cc1)C1COC2(CCC(=CC(=O)OCC)CC2)OO1` (centres undefined) showed an Activity [2] of 93% and an Activity [1] of 100%.

`C=C(c1ccccc1)C1COC2(CCC(O)(CC(=O)OCC)CC2)OO1` (stereo in doubt; 24a) showed an Activity [1] of 87%.

With `C=C(c1ccccc1)C1COC2(CCC(O)(CC(=O)OCC)CC2)OO1` (stereo in doubt; 24b) the Activity [1] was 37%.

`C=C(c1ccc(-c2ccccc2)cc1)C1COC2(CCC(O)(CC(=O)OCC)CC2)OO1` (stereo in doubt; 25a) showed an Activity [1] of 93%.

For `C=C(c1ccc(-c2ccccc2)cc1)C1COC2(CCC(O)(CC(=O)OCC)CC2)OO1` (stereo in doubt; 25b), the Activity [1] was 97%.

Work on `C=C(c1ccc(Cl)cc1)C1COC2(CCC(O)(CC(=O)OCC)CC2)OO1` (stereo in doubt; 26a) yielded an Activity [1] of 31%.

`C=C(c1ccc(Cl)cc1)C1COC2(CCC(O)(CC(=O)OCC)CC2)OO1` (stereo in doubt; 26b) was tested, and the Activity [1] was 74%.

In the case of `CCO[C@H]1O[C@@H]2O[C@@]3(C)CC[C@H]4[C@H](C)CC[C@@H]([C@H]1C)[C@@]24OO3` [ARTEMOTIL], the Activity [3] was 100% and the Activity [2] was 100%.

`CCN(CC)CCCC(C)Nc1ccnc2cc(Cl)ccc12` (centres undefined) [CHLOROQUINE] gave an Activity [4] of 100% and an Activity [5] of 100%.

In the case of `CCCCN(CCCC)CCC(O)c1cc2c(Cl)cc(Cl)cc2c2cc(C(F)(F)F)ccc12` (centres undefined) [HALOFANTRINE], the Activity [4] was 100% and the Activity [5] was 100%.

In the case of `OC(c1cc(C(F)(F)F)nc2c(C(F)(F)F)cccc12)C1CCCCN1` (centres undefined) [MEFLOQUINE], the Activity [4] was 100% and the Activity [5] was 100%.

— ChEMBL document CHEMBL1147651, “Orally active 1,2,4-trioxanes: synthesis and antimalarial assessment of a new series of 9-functionalized 3-(1-arylvinyl)-1,2,5-trioxaspiro[5.5]undecanes against multi-drug-resistant plasmodium yoelii nigeriensis in mice” (2006)
